Test results published in ChEMBL document CHEMBL4400518, “Synthesis, antimicrobial and cytotoxic activities, and molecular docking studies of N-arylsulfonylindoles containing an aminoguanidine, a semicarbazide, and a thiosemicarbazide moiety” (Eur J Med Chem, 2019).
In brackets after ≈: the same amount, converted by molar mass.

How the values were obtained:
[1] = Selectivity index, ratio of IC50 for HEK293T cells to MIC for Bacillus subtilis CMCC 63501; assay type: toxicity; details: human, read-out: Selectivity Index
[2] = Selectivity index, ratio of IC50 for HEK293T cells to MIC for Streptococcus pyogenes CMCC 32067; assay type: toxicity; details: human, read-out: Selectivity Index
[3] = Selectivity index, ratio of IC50 for HEK293T cells to MIC for multidrug-resistant Escherichia coli ATCC BAA-196; assay type: toxicity; details: human, read-out: Selectivity Index
[4] = test system: Escherichia coli; test: Antibacterial activity against Escherichia coli CMCC 25922 measured after 24 hrs by ELISA; assay type: functional; details: CMCC 25922, 24 h
Procedure, shortened: (§1)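 Broth microdilution MIC. Mid-log bacteria in MHB or TSB diluted 1000-fold, inoculated at 10^5 CFU/mL. Compounds added from DMSO stocks; final DMSO at most 0.05%. Incubation 24 h at 37 °C. Growth read as absorbance at 630 nm. MIC taken as the lowest concentration giving complete growth inhibition. Three independent experiments.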

[5] = test system: Bacillus subtilis; test: Antibacterial activity against Bacillus subtilis CMCC 63501 measured after 24 hrs by ELISA; assay type: functional; details: CMCC 63501, 24 h; procedure, shortened: as §1
[6] = Selectivity index, ratio of IC50 for HEK293T cells to MIC for Escherichia coli CMCC 44568; assay type: toxicity; details: human, read-out: Selectivity Index
[7] = Selectivity index, ratio of IC50 for HEK293T cells to MIC for Streptococcus pneumoniae CMCC 31968; assay type: toxicity; details: human, read-out: Selectivity Index
[8] = Cytotoxicity against human A590 cells measured after 48 hrs by CCK8 assay; assay type: functional, cell-based
Procedure, shortened: (§2)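 Cells kept in DMEM with 10% FBS and penicillin-streptomycin at 37 °C, 5% CO2. About 1×10^4 cells per well attached for 24 h, then exposed for 48 h to 0.3, 1, 3, 10, 30 and 100 µmol/L of compound, in triplicate wells. CCK-8 added for 3 h, OD read at 450 nm. IC50 is the concentration inhibiting growth by 50%.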

[9] = test system: Pseudomonas aeruginosa; test: Antibacterial activity against Pseudomonas aeruginosa CMCC 27853 measured after 24 hrs by ELISA; assay type: functional; details: CMCC 27853, 24 h; procedure, shortened: as §1
[10] = test system: Streptococcus pneumoniae; test: Antibacterial activity against Streptococcus pneumoniae CMCC 31968 measured after 24 hrs by ELISA; assay type: functional; details: CMCC 31968, 24 h
[11] = test system: Pseudomonas aeruginosa; test: Antibacterial activity against multidrug-resistant Pseudomonas aeruginosa ATCC BAA-2111 measured after 24 hrs by ELISA; assay type: functional; details: ATCC BAA-2111, 24 h
Procedure, shortened: (§3)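 Broth serial dilution MIC. Mid-log bacteria in Mueller-Hinton or Tryptone Soya broth, diluted 1000-fold and inoculated at 10^5 CFU/mL. Compounds from DMSO stock, final DMSO ≤0.05%. Incubated 24 h at 37 °C; growth read as absorbance at 630 nm. MIC is the lowest concentration giving complete growth inhibition. Three independent experiments.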

[12] = test system: Streptococcus pyogenes; test: Antibacterial activity against Streptococcus pyogenes CMCC 32067 measured after 24 hrs by ELISA; assay type: functional; details: CMCC 32067, 24 h; procedure, shortened: as §1
[13] = Selectivity index, ratio of IC50 for HEK293T cells to MIC for methicillin-resistant Staphylococcus aureus ATCC 43300; assay type: toxicity; details: human, read-out: Selectivity Index
[14] = Selectivity index, ratio of IC50 for HEK293T cells to MIC for Staphylococcus aureus CMCC 25923; assay type: toxicity; details: human, read-out: Selectivity Index
[15] = test system: Escherichia coli; test: Antibacterial activity against Escherichia coli CMCC 44568 measured after 24 hrs by ELISA; assay type: functional; details: CMCC 44568, 24 h; procedure, shortened: as §1
[16] = Selectivity index, ratio of IC50 for HEK293T cells to MIC for multidrug-resistant Pseudomonas aeruginosa ATCC BAA-2111; assay type: toxicity; details: human, read-out: Selectivity Index
[17] = Selectivity index, ratio of IC50 for HEK293T cells to MIC for methicillin-resistant Staphylococcus aureus ATCC 33591; assay type: toxicity; details: human, read-out: Selectivity Index
[18] = Selectivity index, ratio of IC50 for HEK293T cells to MIC for Staphylococcus aureus CMCC(B) 26003; assay type: toxicity; details: human, read-out: Selectivity Index
[19] = Selectivity index, ratio of IC50 for HEK293T cells to MIC for Enterococcus faecalis CMCC 29212; assay type: toxicity; details: human, read-out: Selectivity Index
[20] = Selectivity index, ratio of IC50 for HEK293T cells to MIC for Pseudomonas aeruginosa CMCC 27853; assay type: toxicity; details: human, read-out: Selectivity Index
[21] = Selectivity index, ratio of IC50 for HEK293T cells to MIC for Escherichia coli CMCC 25922; assay type: toxicity; details: human, read-out: Selectivity Index
[22] = test system: Staphylococcus aureus; test: Antibacterial activity against Staphylococcus aureus CMCC 25923 measured after 24 hrs by ELISA; assay type: functional; details: CMCC 25923, 24 h; procedure, shortened: as §1
[23] = test system: SGC-7901; test: Cytotoxicity against human SGC7901 cells measured after 48 hrs by CCK8 assay; assay type: functional, cell-based; details: SGC-7901, 48 h; procedure, shortened: as §2
[24] = test system: Staphylococcus aureus; test: Antibacterial activity against Staphylococcus aureus CMCC(B) 26003 measured after 24 hrs by ELISA; assay type: functional; details: CMCC(B) 26003, 24 h; procedure, shortened: as §1
[25] = test system: Staphylococcus aureus; test: Antibacterial activity against methicillin-resistant Staphylococcus aureus ATCC 33591 measured after 24 hrs by ELISA; assay type: functional; details: ATCC 33591, 24 h; procedure, shortened: as §3
[26] = test system: Staphylococcus aureus; test: Antibacterial activity against methicillin-resistant Staphylococcus aureus ATCC 43300 measured after 24 hrs by ELISA; assay type: functional; details: ATCC 43300, 24 h; procedure, shortened: as §3
[27] = test system: HEK-293T; test: Cytotoxicity against HEK293T cells measured after 48 hrs by CCK8 assay; assay type: cell-based; details: Homo sapiens; procedure, shortened: as §2
[28] = test system: Enterococcus faecalis; test: Antibacterial activity against Enterococcus faecalis CMCC 29212 measured after 24 hrs by ELISA; assay type: functional; details: CMCC 29212, 24 h; procedure, shortened: as §1
[29] = test system: Escherichia coli; test: Antibacterial activity against multidrug-resistant Escherichia coli ATCC BAA-196 measured after 24 hrs by ELISA; assay type: functional; details: ATCC BAA-196, 24 h; procedure, shortened: as §3
[30] = Selectivity index, ratio of IC50 for HEK293T cells to MIC for Pseudomonas aeruginosa CMCC 10104; assay type: toxicity; details: human, read-out: Selectivity Index
[31] = test system: Pseudomonas aeruginosa; test: Antibacterial activity against Pseudomonas aeruginosa CMCC 10104 measured after 24 hrs by ELISA; assay type: functional; details: CMCC 10104, 24 h; procedure, shortened: as §1
[32] = test system: Staphylococcus aureus; test: Antibacterial activity against Staphylococcus aureus CMCC 25923 assessed as ratio of MIC after and before 16 passages at sub-MIC; assay type: functional
Procedure, shortened: (§4)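 Resistance by serial passage. After an initial broth-dilution MIC, bacteria grown at MIC/2 were transferred to a fresh MIC assay every 22 h incubation, repeatedly. Norfloxacin was the comparator antibiotic. MIC was tracked against passage day.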

[33] = test system: Escherichia coli; test: Antibacterial activity against Escherichia coli CMCC 44568 assessed as ratio of MIC after and before 16 passages at sub-MIC; assay type: functional; procedure, shortened: as §4

Compound | selectivity ratio [1] | selectivity ratio [2] | selectivity ratio [3] | MIC [4] | MIC [5] | selectivity ratio [6] | selectivity ratio [7] | IC50 [8] | MIC [9] | MIC [10] | MIC [11] | MIC [12] | MIC [15] | MIC [22] | MIC [24] | MIC [25] | MIC [26] | MIC [28] | MIC [29] | MIC [31] | also measured
Cc1ccc(S(=O)(=O)n2cc(/C=N\NC(=N)N)c3ccccc32)cc1 | 15.4 | < 0.24 | 7.67 | 11.3 µM (≈ 4.01 µg/mL) | 5.64 µM (≈ 2 µg/mL) | 7.68 | 30.7 | 12.2 µM | 45.1 µM (≈ 16 µg/mL) | 2.82 µM (≈ 1 µg/mL) | 11.3 µM (≈ 4.01 µg/mL) | > 361 µM | 11.3 µM (≈ 4.01 µg/mL) | 11.3 µM (≈ 4.01 µg/mL) | 11.3 µM (≈ 4.01 µg/mL) | 5.63 µM (≈ 2 µg/mL) | 2.82 µM (≈ 1 µg/mL) | 45.1 µM (≈ 16 µg/mL) | 11.3 µM (≈ 4.01 µg/mL) | 11.3 µM (≈ 4.01 µg/mL) | selectivity ratio [13]: 30.7; selectivity ratio [14]: 7.68; selectivity ratio [16]: 7.67; selectivity ratio [17]: 15.4; selectivity ratio [18]: 7.68; selectivity ratio [19]: 1.92; selectivity ratio [20]: 1.92; selectivity ratio [21]: 7.68; IC50 [23]: 2.12 µM; IC50 [27]: 86.7 µM; selectivity ratio [30]: 7.68
C/C(=N/NC(=N)N)c1cn(S(=O)(=O)c2ccc(C)cc2)c2ccccc12 | 4.89 | 2.44 | 4.89 | 21.7 µM (≈ 8.01 µg/mL) | 10.8 µM (≈ 4 µg/mL) | 4.89 | 19.6 | 2.68 µM | 347 µM (≈ 128 µg/mL) | 2.71 µM (≈ 1 µg/mL) | > 86.7 µM | 21.7 µM (≈ 8.01 µg/mL) | 10.8 µM (≈ 4 µg/mL) | 5.42 µM (≈ 2 µg/mL) | 10.8 µM (≈ 4 µg/mL) | 5.42 µM (≈ 2 µg/mL) | 5.42 µM (≈ 2 µg/mL) | 43.4 µM (≈ 16 µg/mL) | 10.8 µM (≈ 4 µg/mL) | 10.8 µM (≈ 4 µg/mL) | selectivity ratio [13]: 9.78; selectivity ratio [14]: 9.78; selectivity ratio [16]: < 0.61; selectivity ratio [17]: 9.78; selectivity ratio [18]: 4.89; selectivity ratio [19]: 1.22; selectivity ratio [20]: 0.15; selectivity ratio [21]: 2.44; IC50 [23]: 2.38 µM; IC50 [27]: 53 µM; selectivity ratio [30]: 4.89
Cc1ccc(S(=O)(=O)n2cc(/C=N\NC(=N)N)c3cc(Br)ccc32)cc1 | 31.8 | < 0.24 | 63.9 | 9.24 µM (≈ 4.01 µg/mL) | 2.31 µM (≈ 1 µg/mL) | 31.8 | < 0.25 | 15.1 µM | > 296 µM | > 296 µM | > 73.9 µM | > 296 µM | 2.31 µM (≈ 1 µg/mL) | 2.31 µM (≈ 1 µg/mL) | 2.31 µM (≈ 1 µg/mL) | 1.15 µM (≈ 0.499 µg/mL) | 1.15 µM (≈ 0.499 µg/mL) | 9.24 µM (≈ 4.01 µg/mL) | 1.15 µM (≈ 0.499 µg/mL) | > 296 µM | selectivity ratio [13]: 63.9; selectivity ratio [14]: 31.8; selectivity ratio [16]: < 0.99; selectivity ratio [17]: 63.9; selectivity ratio [18]: 31.8; selectivity ratio [19]: 7.95; selectivity ratio [20]: < 0.25; selectivity ratio [21]: 7.95; IC50 [23]: 4 µM; IC50 [27]: 73.5 µM; selectivity ratio [30]: < 0.25
CCn1cc(C(=O)O)c(=O)c2cc(F)c(N3CCNCC3)cc21 [NORFLOXACIN] |  |  |  | 0.39 µM (≈ 0.125 µg/mL) | 6.27 µM (≈ 2 µg/mL) |  |  |  | 6.27 µM (≈ 2 µg/mL) | > 401 µM | 3.13 µM (≈ 1 µg/mL) | > 401 µM | 0.39 µM (≈ 0.125 µg/mL) | 0.39 µM (≈ 0.125 µg/mL) | 0.39 µM (≈ 0.125 µg/mL) | 0.78 µM (≈ 0.249 µg/mL) | 1.57 µM (≈ 0.501 µg/mL) | 3.13 µM (≈ 1 µg/mL) | 1.57 µM (≈ 0.501 µg/mL) | 12.5 µM (≈ 4 µg/mL) | Ratio [32]: 32; Ratio [33]: 16
